The values below come from ChEMBL document CHEMBL4725480 (ACS Med Chem Lett, 2020).

Series [1] concerns the target NAD-dependent protein deacylase sirtuin-6 (Homo sapiens) (UniProt Q8N6T7). Put plainly: Activation of His-tagged N-terminal truncated human SIRT6 (13 to 355 residues) expressed in Escherichia coli BL21 (DE3) codon+ cells assessed as increase in deacetylation activity using acetyl-H3K9 peptide as substrate incubated for 2 hrs in presence of NAD+ by mass spectrometric analysis relative to control. The settings on record: filed as activator.

Series [2] has the same target. Put plainly: Activation of N-terminal His-tagged human SIRT6 (1 to 355 residues) expressed in Escherichia coli M15(pREP4) assessed as increase in substrate deacetylation activity using FdL1 substrate peptide at 250 to 1000 uM incubated for 1 hr in presence of NAD+ by fluorescence assay. The settings on record: filed as activator, dose microM 250-1000, time 1.0 hrs. Put shortly:
(§1)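 Deacetylation assay with the fluorophore-labelled FdL substrate, run alongside a control for artificial effects from the compound interacting with the fluorophore; fluorescence read-out.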

Series [3] has the same target. In words: Activation of N-terminal His-tagged human SIRT6 (1 to 355 residues) expressed in Escherichia coli M15(pREP4) assessed as increase in deacetylation activity using FdL1 substrate peptide incubated for 1 hr in presence of NAD+ by fluorescence assay. To be noted: filed as activator. In a few lines:
as §1

Series [4] shares this target. Put plainly: Activation of N-terminal His-tagged human SIRT6 (1 to 355 residues) expressed in Escherichia coli M15(pREP4) assessed as increase in deacetylation activity using acetyl-H3K9 peptide as substrate incubated for 2 hrs in presence of NAD+ by mass spectrometric analysis relative to control. Put shortly:
(§2)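 Deacetylation measured by mass spectrometry using an unlabelled acetylated peptide that represents the physiological histone H3 Lys9 site (H3K9ac); compound tested across a dose range.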

For series [5], the target named is T1, NAD-dependent protein deacetylase sirtuin-2 (Homo sapiens, UniProt Q8IXJ6).
T1 sequence (Q8IXJ6 whole entry): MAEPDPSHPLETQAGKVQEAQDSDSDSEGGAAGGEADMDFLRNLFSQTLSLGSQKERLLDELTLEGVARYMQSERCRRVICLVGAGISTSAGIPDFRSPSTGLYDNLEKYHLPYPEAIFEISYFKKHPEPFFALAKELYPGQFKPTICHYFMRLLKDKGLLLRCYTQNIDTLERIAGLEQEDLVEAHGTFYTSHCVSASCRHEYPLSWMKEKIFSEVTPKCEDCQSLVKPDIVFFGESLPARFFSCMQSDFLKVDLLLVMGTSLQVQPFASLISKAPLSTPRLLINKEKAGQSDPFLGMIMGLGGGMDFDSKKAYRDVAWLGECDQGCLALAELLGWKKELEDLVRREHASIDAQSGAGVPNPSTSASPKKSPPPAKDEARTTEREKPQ
Put plainly: Inhibition of N-terminal His-tagged human recombinant SIRT2 (55 to 356 residues) expressed in Escherichia coli Rossetta2 cells assessed as decrease in substrate deacetylation activity using QPK(acetyl-K) as substrate at 250 to 1000 uM incubated for 30 mins by fluorescence based analysis. The settings on record: 0.5 h, dose 250-1000 µM.

Series [6] has as its target NAD-dependent protein deacylase sirtuin-6 (Homo sapiens) (UniProt Q8N6T7). Put plainly: Activation of N-terminal His-tagged human SIRT6 (1 to 355 residues) expressed in Escherichia coli M15(pREP4) assessed as increase in deacetylation activity using acetyl-H3K9 peptide as substrate incubated for 2 hrs in presence of NAD+ by mass spectrometric analysis. The settings on record: filed as activator. Put shortly: as §2

The target in series [7] is T2, NAD-dependent protein deacetylase sirtuin-3, mitochondrial (Homo sapiens, UniProt Q9NTG7).
T2 sequence (Q9NTG7 whole entry): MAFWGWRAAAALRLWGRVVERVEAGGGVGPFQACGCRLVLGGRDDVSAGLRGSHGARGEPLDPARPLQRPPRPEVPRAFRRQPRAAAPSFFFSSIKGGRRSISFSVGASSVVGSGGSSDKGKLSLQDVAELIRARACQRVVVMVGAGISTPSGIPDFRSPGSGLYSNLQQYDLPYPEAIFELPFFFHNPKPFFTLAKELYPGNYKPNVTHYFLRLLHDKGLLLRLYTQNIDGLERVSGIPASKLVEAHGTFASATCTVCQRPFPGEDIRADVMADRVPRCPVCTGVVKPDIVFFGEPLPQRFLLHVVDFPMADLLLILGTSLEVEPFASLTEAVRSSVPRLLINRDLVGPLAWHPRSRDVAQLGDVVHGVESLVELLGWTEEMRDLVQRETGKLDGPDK
Put plainly: Inhibition of N-terminal His-tagged human recombinant SIRT3 (118 to 399 residues) expressed in Escherichia coli assessed as decrease in substrate deacetylation using QPK(acetyl-K) as substrate at 250 to 1000 uM incubated for 30 mins by fluorescence based analysis. The settings on record: 0.5 h, dose 250-1000 µM.

In series [8] the target is T3, NAD-dependent protein deacetylase sirtuin-1 (Homo sapiens, UniProt Q96EB6).
T3 sequence (Q96EB6 whole entry): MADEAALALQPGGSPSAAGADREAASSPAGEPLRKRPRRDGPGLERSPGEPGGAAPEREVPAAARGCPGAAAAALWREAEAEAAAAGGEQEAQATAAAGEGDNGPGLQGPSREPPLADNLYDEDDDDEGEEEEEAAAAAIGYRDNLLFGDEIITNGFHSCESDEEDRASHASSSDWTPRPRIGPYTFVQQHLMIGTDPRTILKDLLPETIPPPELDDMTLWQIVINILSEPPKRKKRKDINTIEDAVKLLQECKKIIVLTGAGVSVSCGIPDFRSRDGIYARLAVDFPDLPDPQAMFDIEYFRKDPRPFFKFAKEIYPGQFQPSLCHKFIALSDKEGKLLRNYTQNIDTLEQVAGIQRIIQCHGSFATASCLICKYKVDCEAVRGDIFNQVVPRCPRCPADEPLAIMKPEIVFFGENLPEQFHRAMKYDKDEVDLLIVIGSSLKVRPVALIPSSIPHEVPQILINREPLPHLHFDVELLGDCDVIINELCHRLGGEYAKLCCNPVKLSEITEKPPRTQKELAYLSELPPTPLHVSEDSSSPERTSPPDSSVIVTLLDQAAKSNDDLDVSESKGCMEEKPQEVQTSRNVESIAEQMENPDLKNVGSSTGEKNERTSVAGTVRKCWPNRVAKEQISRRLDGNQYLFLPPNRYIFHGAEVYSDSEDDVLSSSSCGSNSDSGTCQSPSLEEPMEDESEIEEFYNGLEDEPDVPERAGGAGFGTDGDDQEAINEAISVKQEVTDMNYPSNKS
In words: Inhibition of N-terminal His-tagged human full length recombinant SIRT1 expressed in Escherichia coli at 250 to 1000 uM by fluorescence based analysis. The settings on record: dose 250-1000 µM.

Activity calls are given as the source filed them. The rule behind the calls is not given here.

Chain of NAD-dependent protein deacylase sirtuin-6 (Homo sapiens) (Q8N6T7 whole entry, the tested form may be a part): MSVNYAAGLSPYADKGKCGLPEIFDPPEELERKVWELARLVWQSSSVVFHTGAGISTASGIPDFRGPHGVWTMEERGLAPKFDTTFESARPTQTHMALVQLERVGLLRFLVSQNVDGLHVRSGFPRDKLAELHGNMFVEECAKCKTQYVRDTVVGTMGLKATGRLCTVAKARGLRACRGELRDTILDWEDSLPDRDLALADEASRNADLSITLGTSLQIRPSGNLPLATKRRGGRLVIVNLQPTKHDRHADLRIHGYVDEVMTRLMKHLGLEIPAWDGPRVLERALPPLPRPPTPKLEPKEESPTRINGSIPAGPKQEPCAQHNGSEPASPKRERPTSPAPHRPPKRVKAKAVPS

Regarding `CC(C)n1c(/C=C/C(O)CC(O)CC(=O)O)c(-c2ccc(F)cc2)c2ccccc21` (stereo not drawn) [FLUVASTATIN], the fold change (FC) in series [1] is 4; in series [4], over 3. For the same molecule, the outcome in series [2] and in series [3] was Active. Besides, the “inhibition (INH)” value in series [5], in series [7] and in series [8] was “Active” throughout. Moreover, the Activity result in series [6] was “Dose-dependent effect”.
